# Active and inactive are the calls of the source. No cut-off for these calls is given here.
# Experiments:
# [1] = target: T1, Protein deacetylase HDAC6 (Homo sapiens, UniProt Q9UBN7); test: Inhibition of recombinant human HDAC6 by fluorimetry
# T1 sequence (Q9UBN7 whole entry): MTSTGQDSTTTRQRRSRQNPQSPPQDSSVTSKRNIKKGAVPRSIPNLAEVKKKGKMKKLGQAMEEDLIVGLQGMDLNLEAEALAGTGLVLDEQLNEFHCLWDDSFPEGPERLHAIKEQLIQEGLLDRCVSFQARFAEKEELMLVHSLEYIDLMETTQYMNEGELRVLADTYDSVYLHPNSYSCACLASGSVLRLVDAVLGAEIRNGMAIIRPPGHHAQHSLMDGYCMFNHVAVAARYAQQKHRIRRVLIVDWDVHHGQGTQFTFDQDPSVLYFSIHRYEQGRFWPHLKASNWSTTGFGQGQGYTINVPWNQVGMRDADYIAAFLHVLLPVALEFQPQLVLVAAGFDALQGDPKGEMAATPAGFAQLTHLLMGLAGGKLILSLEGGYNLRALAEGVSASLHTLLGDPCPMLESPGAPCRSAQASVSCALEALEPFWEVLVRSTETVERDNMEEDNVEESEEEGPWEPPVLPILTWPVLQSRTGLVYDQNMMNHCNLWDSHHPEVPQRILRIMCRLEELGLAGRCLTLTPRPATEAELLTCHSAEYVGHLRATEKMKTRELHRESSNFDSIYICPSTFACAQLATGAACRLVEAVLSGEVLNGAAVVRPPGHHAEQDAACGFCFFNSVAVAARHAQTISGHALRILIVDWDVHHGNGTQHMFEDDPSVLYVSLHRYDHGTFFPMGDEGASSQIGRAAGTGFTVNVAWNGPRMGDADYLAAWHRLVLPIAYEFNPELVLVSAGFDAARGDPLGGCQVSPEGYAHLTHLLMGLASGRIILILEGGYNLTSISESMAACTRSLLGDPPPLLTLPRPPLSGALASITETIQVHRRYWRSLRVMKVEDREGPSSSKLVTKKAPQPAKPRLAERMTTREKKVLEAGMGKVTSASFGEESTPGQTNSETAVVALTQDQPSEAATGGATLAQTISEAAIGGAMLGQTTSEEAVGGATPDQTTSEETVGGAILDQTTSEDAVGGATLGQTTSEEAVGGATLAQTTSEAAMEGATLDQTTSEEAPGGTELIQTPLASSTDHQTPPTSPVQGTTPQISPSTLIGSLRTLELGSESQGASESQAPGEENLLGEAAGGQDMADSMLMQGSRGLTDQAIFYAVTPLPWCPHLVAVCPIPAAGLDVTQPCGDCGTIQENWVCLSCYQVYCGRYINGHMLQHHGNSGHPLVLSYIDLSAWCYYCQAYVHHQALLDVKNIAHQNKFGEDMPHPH
# [2] = Ionization constant, pKa of the compound in buffer measured over 3 hrs by UV spectrometry; type: physicochemical
# [3] = Chemical stability of the compound in acidic buffer assessed as compound hydrolysis at pH 2 measured for 240 mins by HPLC-PDA analysis; type: physicochemical; conditions: pH 2, 4 h
# Outline: (§1)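 Compounds stirred in pH 7.4 or pH 2 buffer at 37 °C for 240 min; percentage of compound recovered followed over time (30 min and 4 h points). Triplicate runs, values averaged.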
# HepG2 [4] = test: Effect on cell cycle distribution in human HepG2 cells assessed as accumulation at G2/M phase at 5 uM after 24 and 48 hrs by propidium iodide staining-based flow cytometry; type: functional
# Outline: (§2)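 Cell cycle of HepG2 cells by flow cytometry after 5 or 10 µM for 24 and 48 h, giving SubG1, G0/G1, S and G2/M fractions. ANOVA with Tukey's post-test against control.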
# HepG2 [5] = test: Effect on cell cycle distribution in human HepG2 cells assessed as decrease in S phase at 5 to 10 uM after 24 to 48 hrs by propidium iodide staining-based flow cytometry; type: functional; outline: as §2
# Calu-1 [6] = test: Inhibition of cell migration in human Calu1 cells at 15 and 30 nM after 48 hrs by scratch test; type: functional, cell-based
# Outline: (§3)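 Calu-1 migration by scratch test after 48 h treatment. DMSO vehicle control; one representative of three independent experiments.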
# [7] = target: T2, Protein deacetylase HDAC6 (Homo sapiens) (UniProt Q9UBN7); test: Inhibition of HDAC6 in human A549 cells assessed as induction of tubulin acetylation at 15 to 54 nM after 24 hrs by Western blotting analysis; type: cell-based
# T2 sequence (whole entry): T1 sequence (Q9UBN7 whole entry)
# Outline: (§4)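 Calu-1 and A549 cells treated 24 h, acetylated tubulin detected by western blot with GAPDH as loading control. DMSO vehicle control; one representative of three independent experiments.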
# Histone deacetylase = test: Inhibition of HDAC in rat liver by fluorimetry
# Outline: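 Rat liver HDAC IC50 from a six-point enzyme assay, three-fold serial dilution starting at 3 µM or 1 µM depending on compound; mean of two experiments ± SD.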
# HepG2 [8] = test: Effect on cell cycle distribution in human HepG2 cells assessed as accumulation at SubG1 phase at 5 to 10 uM after 24 to 48 hrs by propidium iodide staining-based flow cytometry; type: functional; outline: as §2
# [9] = Lipophilicity, logD of the compound at pH 7.4 after 4 hrs; type: physicochemical; conditions: buffer
# MCF7 = test: Antiproliferative activity against human MCF7 cells assessed as reduction in cell viability at 40 uM after 48 hrs by MTS assay; type: functional, cell-based
# Outline: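 MCF-7 cells exposed at 40 µM for 48 h, viability by MTS; ANOVA with Tukey's post-test against control.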
# [10] = Aqueous solubility of the compound in buffer at pH 7.4 after 24 hrs by spectrophotometric method; type: physicochemical
# Outline: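 Water solubility in pH 7.4 buffer, measured spectrophotometrically by the method of Schneider and coworkers.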
# HepG2 [11] = test: Antiproliferative activity against human HepG2 cells assessed as reduction in cell viability after 48 hrs by MTS assay; type: functional, cell-based; conditions: HepG2, 48 h
# HT-144 = test: Antiproliferative activity against human HT144 cells assessed as reduction in cell viability at 40 uM after 48 hrs by MTS assay; type: functional, cell-based
# HepG2 [12] = test: Antiproliferative activity against human HepG2 cells assessed as reduction in cell viability at 40 uM after 48 hrs by MTS assay; type: functional, cell-based
# Histone deacetylase 8 = target: T3, Histone deacetylase 8 (Homo sapiens, UniProt Q9BY41); test: Inhibition of recombinant human HDAC8 by fluorimetry
# T3 sequence (Q9BY41 whole entry): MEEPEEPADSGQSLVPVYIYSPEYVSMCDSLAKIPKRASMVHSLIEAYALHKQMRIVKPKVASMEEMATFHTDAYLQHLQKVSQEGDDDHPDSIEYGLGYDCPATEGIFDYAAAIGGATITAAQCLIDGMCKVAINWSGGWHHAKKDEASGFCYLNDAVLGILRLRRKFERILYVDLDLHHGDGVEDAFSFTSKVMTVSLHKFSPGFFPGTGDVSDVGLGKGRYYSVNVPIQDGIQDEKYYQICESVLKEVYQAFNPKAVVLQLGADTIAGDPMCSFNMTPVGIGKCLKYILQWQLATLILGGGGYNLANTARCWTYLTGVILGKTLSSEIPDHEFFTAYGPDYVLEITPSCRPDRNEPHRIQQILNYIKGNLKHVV
# Histone deacetylase 2 = Histone deacetylase 2 (Homo sapiens, UniProt Q92769); test: Inhibition of recombinant human HDAC2 by fluorimetry
# [13] = Antiproliferative activity against human HT144 cells assessed as reduction in cell viability after 48 hrs by MTS assay; type: functional, cell-based; conditions: HT-144, 48 h
# [14] = target: T2, Protein deacetylase HDAC6 (Homo sapiens); test: Inhibition of HDAC6 in human Calu1 cells assessed as induction of tubulin acetylation at 15 to 54 nM after 24 hrs by Western blotting analysis; type: cell-based; conditions: Calu-1; outline: as §4
# Histone deacetylase 1 = Histone deacetylase 1 (Homo sapiens, UniProt Q13547); test: Inhibition of recombinant human HDAC1 by fluorimetry
# HepG2 [15] = test: Effect on cell cycle distribution in human HepG2 cells assessed as decrease in G0/G1 phase at 5 to 10 uM after 24 to 48 hrs by propidium iodide staining-based flow cytometry; type: functional; outline: as §2
# [16] = target: Histone deacetylase (Rattus norvegicus) (UniProt Q6P6W3+Q99P99+Q99P96+Q4QQW4+Q99P97+Q5RJZ2+B1WBY8); test: Inhibition of HDAC in rat liver at 1 uM by fluorimetry
# Outline: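 Rat liver HDAC preparation, non-selective enzyme assay, test compounds at 1 µM; % inhibition is the mean of two experiments.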
# [17] = Chemical stability of compound in phosphate dibasic buffer assessed as compound degradation at pH 7.4 by HPLC-PDA analysis; type: physicochemical; conditions: read-out: Drug degradation; outline: as §1
# [18] = Chemical stability of the compound in acidic buffer assessed as compound recovery at pH 2 after 4 hrs by HPLC-PDA analysis; type: physicochemical; outline: as §1
# [19] = target: T2, Protein deacetylase HDAC6 (Homo sapiens); test: Inhibition of HDAC6 in human A549 cells assessed as induction of tubulin acetylation at 27 to 54 nM after 24 hrs by Western blotting analysis; type: cell-based; outline: as §4
# [20] = target: T2, Protein deacetylase HDAC6 (Homo sapiens); test: Inhibition of HDAC6 in human Calu1 cells assessed as induction of tubulin acetylation at 27 to 54 nM after 24 hrs by Western blotting analysis; type: cell-based; conditions: Calu-1; outline: as §4
# Calu-1 [21] = test: Inhibition of cell migration in human Calu1 cells at 27 and 54 nM after 48 hrs by scratch test; type: functional, cell-based; outline: as §3
# HepG2 [22] = test: Induction of apoptosis in human HepG2 cells at 5 to 10 uM after 24 hrs by TUNEL assay; type: functional, cell-based
# Outline: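 HepG2 cells treated 24 h (5 and 10 µM for TUNEL, 5 µM for caspase 3/7). Apoptosis scored by flow cytometry as TUNEL-positive frequency and as cells with activated caspase 3/7. Doxorubicin positive control; ANOVA with Tukey's post-test.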
# [23] = Chemical stability of the compound in acidic buffer assessed as compound recovery at pH 2 after 30 mins by HPLC-PDA analysis; type: physicochemical; outline: as §1
# [24] = acidic buffer, pH 2, read-out: Drug recovery
# Chain of Histone deacetylase 2 (Q92769 whole entry): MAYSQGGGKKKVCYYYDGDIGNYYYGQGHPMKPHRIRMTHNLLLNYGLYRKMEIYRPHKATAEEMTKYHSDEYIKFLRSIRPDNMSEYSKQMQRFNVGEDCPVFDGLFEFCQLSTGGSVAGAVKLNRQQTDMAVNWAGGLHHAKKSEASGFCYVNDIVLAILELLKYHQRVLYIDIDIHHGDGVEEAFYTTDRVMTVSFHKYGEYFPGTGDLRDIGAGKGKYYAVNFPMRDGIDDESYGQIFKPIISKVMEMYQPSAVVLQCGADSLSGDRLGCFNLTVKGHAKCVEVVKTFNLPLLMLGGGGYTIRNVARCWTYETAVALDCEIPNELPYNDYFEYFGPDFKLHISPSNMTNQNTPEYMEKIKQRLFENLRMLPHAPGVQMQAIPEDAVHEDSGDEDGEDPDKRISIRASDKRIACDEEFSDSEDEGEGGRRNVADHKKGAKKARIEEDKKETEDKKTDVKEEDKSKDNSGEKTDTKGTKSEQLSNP
# Chain of Histone deacetylase 1 (Q13547 whole entry): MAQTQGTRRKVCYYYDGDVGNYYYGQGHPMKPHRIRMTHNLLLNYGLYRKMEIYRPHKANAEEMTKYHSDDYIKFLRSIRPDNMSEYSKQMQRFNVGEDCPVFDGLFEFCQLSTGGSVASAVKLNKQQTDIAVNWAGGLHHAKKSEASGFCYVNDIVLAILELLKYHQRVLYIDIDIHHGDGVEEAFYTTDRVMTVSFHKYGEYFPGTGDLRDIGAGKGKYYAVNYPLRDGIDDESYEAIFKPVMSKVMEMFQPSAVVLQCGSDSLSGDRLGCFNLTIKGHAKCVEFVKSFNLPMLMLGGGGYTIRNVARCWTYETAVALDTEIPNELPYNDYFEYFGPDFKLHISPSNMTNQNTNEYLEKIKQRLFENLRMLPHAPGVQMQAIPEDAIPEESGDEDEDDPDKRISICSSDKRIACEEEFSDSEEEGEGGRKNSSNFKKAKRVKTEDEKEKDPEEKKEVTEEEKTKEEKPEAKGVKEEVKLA
IC50 [1] [µM],solubility at 24 h [10] [µM],IC50 (Histone deacetylase 8) [µM],IC50 (Histone deacetylase 2) [µM],IC50 (Histone deacetylase 1) [µM],inhibition [16] [%],SMILES,Activity (MCF7),Activity (HT-144),Activity (HepG2 [12]),also measured
0.015,15,0.23,> 3,> 3,90.4,CN(C)c1ccc(C(=O)N/N=C/c2ccc(C(=O)NO)cc2)cc1,Active,Active,Active,pKa at 3 h [2]: 8.1; Stability [3]: Unstable; Activity (HepG2 [4]): Active; Activity (HepG2 [5]): Active; inhibition (Calu-1 [6]): Active; inhibition [7]: Active; IC50 (Histone deacetylase): 0.021 µM; Activity (HepG2 [8]): Active; logD at 4 h [9]: 0.68; IC50 (HepG2 [11]): 9.48 µM; IC50 [13]: 21.2 µM; inhibition [14]: Active; Activity (HepG2 [15]): Active; degraded [17]: > 15%
,> 77,,,,-9.1,CN(C)c1ccc(C(=O)N/N=C/c2ccc(C(=O)O)cc2)cc1,,,,
,1.4,,,,,COC(=O)c1ccc(/C=N/N(C)C(=O)c2ccc(N(C)C)cc2)cc1,,,,
,1.7,,,,,COC(=O)c1ccc(/C=N/NC(=O)c2ccc(N(C)C)cc2)cc1,,,,
,3.7,,,,-4.6,COC(=O)c1cccc(/C=N/NC(=O)c2ccc(N(C)C)cc2)c1,,,,

# Second part, the compound before the results:
SMILES,IC50 [1] [µM],solubility at 24 h [10] [µM],IC50 (Histone deacetylase 8) [µM],IC50 (Histone deacetylase 2) [µM],IC50 (Histone deacetylase 1) [µM],inhibition [16] [%],Activity (MCF7),Activity (HT-144),Activity (HepG2 [12]),also measured
CN(/N=C/c1ccc(C(=O)NO)cc1)C(=O)c1ccc(N(C)C)cc1,0.027,> 64,0.13,> 3,> 3,90.4,Active,Active,Active,"pKa at 3 h [2]: 8.1; Stability [3]: Unstable; remaining at 4 h [18, 24]: 70%; IC50 (Histone deacetylase): 0.018 µM; logD at 4 h [9]: 0.98; IC50 (HepG2 [11]): 24.1 µM; inhibition [19]: Active; inhibition [20]: Active; inhibition (Calu-1 [21]): Active; IC50 [13]: 36.1 µM; degraded [17]: > 15%"
CN(/N=C/c1cccc(C(=O)O)c1)C(=O)c1ccc(N(C)C)cc1,,> 67,,,,-5.8,,,,
COC(=O)c1cccc(/C=N/N(C)C(=O)c2ccc(N(C)C)cc2)c1,,8.2,,,,,,,,
C/C(=N\NC(=O)c1ccc(N(C)C)cc1)c1ccc(C(=O)NO)cc1,0.056,6.2,0.11,> 3,> 3,,Active,Active,Active,"Stability [3]: Unstable; Activity (HepG2 [5]): Active; Stability ([18]; buffer, pH 2, 4 h): Unstable; Activity (HepG2 [22]): Active; Activity (HepG2 [8]): Active; IC50 (HepG2 [11]): 11.5 µM; IC50 [13]: 20 µM; remaining at 0.5 h [23, 24]: 6%; Activity (HepG2 [15]): Active; degraded [17]: > 15%"
C/C(=N\N(C)C(=O)c1ccc(N(C)C)cc1)c1ccc(C(=O)NO)cc1,0.097,122,0.054,> 3,> 3,,Active,Active,Active,"Stability [3]: Unstable; IC50 (HepG2 [11]): 30.3 µM; IC50 [13]: 51.6 µM; Stability ([23]; buffer, pH 2, 0.5 h): Unstable; degraded [17]: > 15%"
CN(/N=C/c1cccc(C(=O)NO)c1)C(=O)c1ccc(N(C)C)cc1,2.5,> 70,2,> 10,> 10,33.4,Active,Active,Active,
CN(C)c1ccc(C(=O)N/N=C/c2cccc(C(=O)O)c2)cc1,,> 70,,,,,,,,
CN(/N=C/c1ccc(C(=O)O)cc1)C(=O)c1ccc(N(C)C)cc1,,> 67,,,,-8.7,,,,
CN(C)c1ccc(C(=O)N/N=C/c2cccc(C(=O)NO)c2)cc1,0.39,> 67,2.2,> 10,> 10,66,Active,Active,Active,IC50 (Histone deacetylase): 1.2 µM
